Source: ChEMBL document CHEMBL1926562, “Design, synthesis and biological activity of sphingosine kinase 2 selective inhibitors” (Bioorg Med Chem, 2012)
Activity calls are given as the source filed them. No cut-off for these calls is given here.

Assays:
[1] = molecular target: T1, Sphingosine kinase 2 (Mus musculus, UniProt Q9JIA7); assay: Inhibition of mouse SphK2 expressed in baculovirus infected Sf9 insect cells using sphingosine and [gamma-(32)P]-ATP by scintillation proximity assay
T1 sequence (Q9JIA7 whole entry): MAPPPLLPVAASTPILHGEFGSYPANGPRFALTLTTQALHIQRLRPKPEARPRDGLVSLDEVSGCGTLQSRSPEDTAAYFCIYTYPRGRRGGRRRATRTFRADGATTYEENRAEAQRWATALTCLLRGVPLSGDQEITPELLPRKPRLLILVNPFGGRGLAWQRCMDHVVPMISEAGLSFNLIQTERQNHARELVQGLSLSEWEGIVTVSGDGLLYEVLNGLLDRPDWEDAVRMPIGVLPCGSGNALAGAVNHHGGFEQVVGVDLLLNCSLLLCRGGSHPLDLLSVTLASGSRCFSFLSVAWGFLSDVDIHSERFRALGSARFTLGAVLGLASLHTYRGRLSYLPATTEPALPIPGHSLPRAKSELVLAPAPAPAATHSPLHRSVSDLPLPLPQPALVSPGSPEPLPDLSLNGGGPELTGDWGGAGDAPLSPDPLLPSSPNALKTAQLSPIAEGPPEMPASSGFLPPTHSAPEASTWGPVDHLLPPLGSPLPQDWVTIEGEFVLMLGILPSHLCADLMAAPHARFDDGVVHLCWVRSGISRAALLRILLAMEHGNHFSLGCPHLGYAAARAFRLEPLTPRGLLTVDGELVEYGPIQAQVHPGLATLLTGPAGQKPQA

[2] = molecular target: T2, Sphingosine kinase 2 (Homo sapiens) (UniProt Q9NRA0); assay: Inhibition of SphK2 in human U937 cells assessed as decrease in ERK phosphorylation after 16 hrs by Western blot analysis; assay type: cell-based; conditions: U-937
T2 sequence (whole entry): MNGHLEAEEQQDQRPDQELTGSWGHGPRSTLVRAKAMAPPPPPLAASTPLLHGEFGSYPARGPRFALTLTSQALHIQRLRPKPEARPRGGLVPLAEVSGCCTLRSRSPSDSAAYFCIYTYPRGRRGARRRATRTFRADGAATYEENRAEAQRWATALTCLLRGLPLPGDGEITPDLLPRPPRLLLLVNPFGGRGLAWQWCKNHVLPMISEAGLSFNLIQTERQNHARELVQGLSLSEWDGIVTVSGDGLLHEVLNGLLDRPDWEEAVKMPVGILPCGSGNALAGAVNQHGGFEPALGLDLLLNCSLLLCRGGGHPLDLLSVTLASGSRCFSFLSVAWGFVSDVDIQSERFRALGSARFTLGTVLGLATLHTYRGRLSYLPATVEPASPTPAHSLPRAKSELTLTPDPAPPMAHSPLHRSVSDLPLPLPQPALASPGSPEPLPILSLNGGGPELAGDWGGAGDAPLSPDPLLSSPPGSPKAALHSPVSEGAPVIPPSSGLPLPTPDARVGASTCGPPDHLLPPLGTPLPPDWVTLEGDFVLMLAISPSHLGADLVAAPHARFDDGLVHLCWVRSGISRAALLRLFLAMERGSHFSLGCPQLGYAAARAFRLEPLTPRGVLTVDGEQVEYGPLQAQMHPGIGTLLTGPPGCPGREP
Outline: (§1)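 U937 cells were incubated with a range of inhibitor concentrations for 16 h, then washed with PBS and Dounce-lysed. Equal protein amounts were run on 10% SDS–PAGE and blotted to nitrocellulose. Blots were blocked in 5% milk/TBS-Tween, probed with antibodies to ERK, p-ERK, Akt, p-Akt and β-actin (1:1000, 1 h), then HRP anti-IgG (1:2000). PD098059 (10 μM) served as ERK-phosphorylation control.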

[3] = molecular target: T2, Sphingosine kinase 2 (Homo sapiens); assay: Inhibition of SphK2 in human U937 cells using FTY720 as substrate assessed as decrease in phosphorylated FTY720 at 10 uM after 2 hrs by LC/MS analysis; assay type: cell-based; conditions: U-937
Outline: (§2)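 Cultured U937 cells were given FTY720 plus 10 μM inhibitor for 2 h, then pelleted by centrifugation. FTY720 and FTY720-P in the cell pellet were measured by LC/MS (C18 reverse phase, water/methanol/formic acid gradient) and reported as moles per million cells. Values are means ± SD of three independent experiments, with significance by unpaired two-tailed t-test.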

[4] = Selectivity ratio of Ki/Km for human SphK1 to Ki/Km for mouse SphK2
Outline: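 Selectivity calculated as (Ki/Km)SphK1 divided by (Ki/Km)SphK2, with sphingosine Km taken as 10 μM for SphK1 and 5 μM for SphK2.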

[5] = molecular target: T3, Sphingosine kinase 2 (Mus musculus) (UniProt Q9JIA7); assay: Inhibition of mouse SphK2 expressed in baculovirus infected Sf9 insect cells assessed as remaining activity using sphingosine and [gamma-(32)P]-ATP at 100 uM by scintillation proximity counting
T3 sequence (whole entry): T1 sequence (Q9JIA7 whole entry)
Outline: (§3)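 Enzyme source: supernatant (10,000×g) of homogenized Sf9 cells infected with recombinant virus for 72 h, 2-3 μg protein per reaction. Sphingosine substrate at 10 μM for SphK1 and 5 μM for SphK2. Initial screen used inhibitor at 100 μM, with some compounds at 10 μM. Read-out is percent of remaining kinase activity, averaged over three experiments.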

[6] = molecular target: T4, Sphingosine kinase 1 (Homo sapiens, UniProt Q9NYA1); assay: Inhibition of human SphK1 expressed in baculovirus infected Sf9 insect cells assessed as remaining activity using sphingosine and [gamma-(32)P]-ATP as substrate at 100 uM by scintillation proximity counting; outline: as §3
T4 sequence (Q9NYA1 whole entry): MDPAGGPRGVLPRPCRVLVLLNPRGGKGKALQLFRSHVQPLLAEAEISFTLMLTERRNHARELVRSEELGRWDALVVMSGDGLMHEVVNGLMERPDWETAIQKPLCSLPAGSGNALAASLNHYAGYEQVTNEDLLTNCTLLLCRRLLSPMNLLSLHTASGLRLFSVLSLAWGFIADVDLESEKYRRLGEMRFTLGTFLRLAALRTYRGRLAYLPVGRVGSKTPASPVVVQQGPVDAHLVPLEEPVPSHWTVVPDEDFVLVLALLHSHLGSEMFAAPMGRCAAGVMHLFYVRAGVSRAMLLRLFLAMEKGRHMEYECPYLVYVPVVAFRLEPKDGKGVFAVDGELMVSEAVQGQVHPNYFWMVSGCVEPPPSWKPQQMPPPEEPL

[7] = molecular target: T2, Sphingosine kinase 2 (Homo sapiens); assay: Inhibition of SphK2 in human U937 cells assessed as change in S1P level by LC/MS analysis; assay type: cell-based; conditions: U-937
Outline: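 U937 cells were treated with inhibitor, and S1P levels were measured by LC/MS.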

[8] = molecular target: T2, Sphingosine kinase 2 (Homo sapiens); assay: Inhibition of SphK2 in human U937 cells assessed as decrease in Akt phosphorylation after 16 hrs by Western blot analysis; assay type: cell-based; conditions: U-937; outline: as §1
[9] = molecular target: T4, Sphingosine kinase 1; assay: Inhibition of human SphK1 expressed in baculovirus infected Sf9 insect cells using sphingosine and [gamma-(32)P]-ATP by scintillation proximity assay
Outline: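 Ki calculated as Ki = [I]/(K′m/Km – 1), using a sphingosine Km of 10 μM for SphK1 and 5 μM for SphK2. Enzyme came from infected Sf9 cell extract (10,000×g supernatant, 2-3 μg protein).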

[10] = molecular target: T2, Sphingosine kinase 2 (Homo sapiens); assay: Inhibition of SphK2 in human U937 cells using FTY720 as substrate assessed as accumulation of FTY720 at 10 uM after 2 hrs by LC/MS analysis; assay type: cell-based; conditions: U-937; outline: as §2

Ki [1]: 8 µM
inhibition [2]: Dose-dependent effect
inhibition [3]: Active
Selectivity ratio [4]: 2.94
Activity [5]: 7.2%
Activity [6]: 5.3%
inhibition [7]: inactive
inhibition [8]: Dose-dependent effect
Ki [9]: 47 µM
inhibition [10]: Active
Structure (SMILES): CCCCCCCCc1ccc([C@H]2CC[C@H]([N+](C)(C)CCC)CC2)cc1
